Compound activity as filed in PubChem BioAssay.
Most compounds without a hit are left out; they make up all but 8.9% or so of the library.
Dynein transport = inhibitors of GR-EGFP nuclear translocation, primary screen, dynein cargo transport inhibitor project, imaging, high-content, 3617.4 mouse cells; test concentration mostly 20 µM; stimulated with dexamethasone, 1 µM; active compounds read low; z-score, hits read low; actives 0.47% (n = 220,000); AID 1381, 2008;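 active means plate z-score of nuclear minus cytoplasmic receptor signal below a set negative limit, without overly bright fluorescence or cell loss, cut at about -3.5 in these data, passing the limit was not always enough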;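 further: z-score of nuclear minus cytoplasmic ring GR-EGFP intensity difference per well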
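Buffer or medium – tet-free medium with charcoal-stripped serum · Signal – automated 10x imaging of fixed Hoechst-stained cells · Also added – dexamethasone agonist, 1.0 µM final, for 30 min · Incubation – induction 48 h, compound 1 h, agonist 30 min · Read-out – GR-EGFP nuclear translocation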
HSV replic up = enhancers of HSV replication in host cells, fold increase, host cell viability; HSV replication augmentation in cells; actives 0.005% (n = 220,000); maximum fold increase; AID 1956, 2009; in the data active means maximum fold increase above about 1.5; tested in PC3 cells
L major viab = Leishmania major promastigote growth inhibition, primary screen | inhibition, % at 10 µM | actives 9% (n = 200,000) | Leishmania major promastigotes, resazurin fluorescence viability | AID 1063, 2008; in the data active means inhibition above about 50%;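 further: promastigotes grown with compound for 44 hours at 28 °C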
b-catenin transl = modulators of beta-catenin nuclear translocation, primary screen, imaging, HeLa cells, immunofluorescence, high-content; actives 0.3% (n = 190,000); AID 1665, 2009; nuclear translocation activity, % at 5 µM;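 active means nuclear translocation activity above 50% at 5 µM, with a well cell count of 50 or more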;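 further: per-cell ratio of nuclear to cytoplasmic median beta-catenin stain intensity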
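Test system: human HeLa cells, endogenous beta-catenin. Times: 24 h compound exposure, 37°C. Measured by: beta-catenin immunofluorescence imaging with DAPI.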
MT stabilize HCS = microtubule stabilizers in HeLa cells, primary screen, imaging, high-content imaging; actives 0.83% (n = 200,000); HeLa tubulin immunostaining HCS, 24 h; share of cells brighter than vehicle mean+2SD; AID 2205, 2009; % tubulin-high responders, % at 10 µM;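 active means plate Z-score above 3 for both tubulin-high and condensed-nucleus cell shares, with cell loss under 80%, at 10 µM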;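 further: anti alpha tubulin signal scored within the nucleus-defined area of each cell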
Hits are given with their value.

What do the screens show for `Nc1c2c(nc3ccc(Br)cc13)N(c1ccccc1)CC2`?
Dynein transport: inactive; HSV replic up: inactive; L major viab: 100; b-catenin transl: inactive; MT stabilize HCS: inactive

Results for CCC(=O)Nc1nnc(-c2ccco2)o1 ?
Dynein transport: inactive; HSV replic up: inactive; L major viab: inactive; b-catenin transl: inactive; MT stabilize HCS: inactive

How did Nc1nc(Cl)cc(Oc2ccccc2F)n1 do in these assays?
Dynein transport: inactive; HSV replic up: inactive; b-catenin transl: inactive

What do the screens show for `COc1cc(C(=O)Nc2nncs2)cc(OC)c1OC`?
Dynein transport: inactive; HSV replic up: inactive; L major viab: inactive; b-catenin transl: inactive; MT stabilize HCS: inactive

Results for Nc1c2c(nc3ccc(Br)cc13)N(C1CCCCC1)CC2 ?
Dynein transport: inactive; HSV replic up: inactive; L major viab: 101; b-catenin transl: inactive; MT stabilize HCS: inactive

What do the screens show for `COC(=O)CCC(=O)OC1(C)C(=O)C2=CN(Cc3ccc4c(c3)OCO4)C(c3ccc(OC)cc3)=CC2=C(Br)C1=O` (stereo not given)?
HSV replic up: inactive

What do the screens show for `COc1ccc(N/C=C/C(=O)c2ccc3c(c2)OCO3)cc1OC`?
Dynein transport: inactive; HSV replic up: inactive; L major viab: inactive; b-catenin transl: inactive; MT stabilize HCS: inactive

How did C=CCNc1nnc(SC2CC(=O)N(c3ccc(OC)cc3)C2=O)s1 (stereo not given) do in these assays?
Dynein transport: inactive; HSV replic up: inactive; L major viab: inactive; MT stabilize HCS: inactive

What do the screens show for `Cc1ccccc1NC(=S)/C(=C(\[O-])c1cc(C)n(Cc2ccccc2Cl)c1C)[n+]1ccccc1`?
Dynein transport: inactive; HSV replic up: inactive; L major viab: inactive; b-catenin transl: inactive; MT stabilize HCS: inactive

Results for C(=N\N1CCN(Cc2cccc3ccccc23)CC1)/c1ccco1 ?
Dynein transport: inactive; HSV replic up: inactive; L major viab: inactive; MT stabilize HCS: inactive

What do the screens show for `O=[N+]([O-])c1ccc(-c2ccc(S(=O)(=O)NCCN3CCCC3)cc2)cc1`?
Dynein transport: inactive; HSV replic up: inactive; L major viab: 80; b-catenin transl: inactive; MT stabilize HCS: inactive

Results for O=S(=O)(c1ccc(-c2nnc(SCc3ccccc3)o2)cc1)N1CCCC1 ?
Dynein transport: inactive; HSV replic up: inactive; L major viab: 85; b-catenin transl: inactive; MT stabilize HCS: inactive

What do the screens show for `Cc1ccc(S(=O)(=O)N(C)C)cc1NC(=S)N1CCN(Cc2ccc3c(c2)OCO3)CC1`?
Dynein transport: inactive; HSV replic up: inactive; L major viab: 84.3; b-catenin transl: inactive; MT stabilize HCS: inactive

What do the screens show for `O=C(NC(=S)Nc1ccc(CN2CCOCC2)cc1)c1ccc(-c2cccc(Cl)c2)o1`?
Dynein transport: inactive; HSV replic up: inactive; b-catenin transl: inactive

What do the screens show for `COc1ccc(Cl)cc1-n1c(C)cc(C=O)c1C`?
Dynein transport: inactive; HSV replic up: inactive; L major viab: 78; b-catenin transl: inactive; MT stabilize HCS: inactive

How did CCOc1cc(C(=O)N/N=C/C(Br)=C/c2ccccc2)cc(OCC)c1OCC do in these assays?
Dynein transport: inactive; HSV replic up: inactive; L major viab: 58.4; MT stabilize HCS: 9.1

How did CCCCc1ccc(-c2csc(/C(C#N)=C\c3ccc(C)o3)n2)cc1 do in these assays?
Dynein transport: inactive; HSV replic up: inactive; L major viab: inactive; b-catenin transl: inactive; MT stabilize HCS: inactive

What do the screens show for `Cc1ccc(S(=O)(=O)N2CCOCC2)cc1NC(=O)CNCc1ccccn1`?
Dynein transport: inactive; HSV replic up: inactive; b-catenin transl: inactive

How did COc1ccc(Nc2cc(C(=O)N3CCc4ccccc4C3)c3ccccc3n2)c(OC)c1 do in these assays?
Dynein transport: inactive; HSV replic up: inactive; L major viab: 56; b-catenin transl: inactive; MT stabilize HCS: inactive

How did CCc1cccc(N=c2c([N+](=O)[O-])nn(-c3ccc4c(c3)OCCO4)n2O)c1 do in these assays?
Dynein transport: inactive; HSV replic up: inactive; L major viab: 91; b-catenin transl: inactive; MT stabilize HCS: inactive

Results for CC(C)(C)NC(=O)C(c1ccc(F)cc1)N(CCc1ccccc1)C(=O)c1ccn[nH]1 (stereo not given) ?
Dynein transport: inactive; HSV replic up: inactive; L major viab: inactive; b-catenin transl: inactive; MT stabilize HCS: inactive

What do the screens show for `CCc1ccc(NC(=S)N(CCCN2CCOCC2)Cc2ccccn2)cc1`?
Dynein transport: inactive; HSV replic up: inactive; L major viab: 68; b-catenin transl: inactive; MT stabilize HCS: inactive

Results for O=[N+]([O-])c1ccc(N/N=C/c2c[nH]c3ccccc23)c(S(=O)(=O)Nc2ccc(Cl)cc2)c1 ?
Dynein transport: inactive; L major viab: inactive; b-catenin transl: inactive; MT stabilize HCS: inactive

Results for COC(=O)c1[nH]c2c(c1C)C(=O)CC(c1cccs1)C2 (stereo not given) ?
Dynein transport: inactive; HSV replic up: inactive; L major viab: inactive; b-catenin transl: inactive; MT stabilize HCS: 16

Results for CCOC(=O)C1=C(C(F)(F)F)Nc2ncnn2C1c1cc(OC)c(OC)cc1OC (stereo not given) ?
Dynein transport: inactive; HSV replic up: inactive; L major viab: inactive; b-catenin transl: inactive; MT stabilize HCS: inactive

How did CCc1ccccc1NC(=O)CN(C)C(=O)Cn1cc(C(F)(F)F)cc(Cl)c1=O do in these assays?
Dynein transport: inactive; HSV replic up: inactive; L major viab: inactive; b-catenin transl: inactive; MT stabilize HCS: inactive

How did CCc1cc2cc3c(cc2nc1SCC(=O)N1CCN(C(=O)c2ccco2)CC1)OCO3 do in these assays?
Dynein transport: inactive; HSV replic up: inactive; L major viab: 84; b-catenin transl: inactive; MT stabilize HCS: inactive

What do the screens show for `CN1CCN(Cc2c(O)ccc3c(=O)c(Oc4ccccc4Cl)c(C(F)(F)F)oc23)CC1`?
Dynein transport: inactive; HSV replic up: inactive; L major viab: 99; MT stabilize HCS: inactive

What do the screens show for `COc1ccc2nc(N3C(=O)CC(Cc4ccc(C)cc4)C3=O)sc2c1` (stereo not given)?
Dynein transport: inactive; HSV replic up: inactive; L major viab: 76; b-catenin transl: inactive; MT stabilize HCS: inactive

Results for COc1ccc2occ(C(=O)c3coc4ccc(O)c(CN(C)C)c34)c2c1 ?
Dynein transport: inactive; HSV replic up: inactive; L major viab: 75; b-catenin transl: inactive; MT stabilize HCS: inactive

Results for Cc1ccc(NC(=O)COC(=O)CN2C(=O)C3CCCCC3C2=O)cc1S(=O)(=O)N1CCOCC1 (stereo not given) ?
Dynein transport: inactive; HSV replic up: inactive; L major viab: inactive; b-catenin transl: inactive; MT stabilize HCS: inactive

Results for CC(C(=O)N1CCc2ccccc21)N1CCN(c2ccccn2)CC1 (stereo not given) ?
Dynein transport: inactive; HSV replic up: inactive; L major viab: inactive; b-catenin transl: inactive; MT stabilize HCS: inactive

What do the screens show for `CCc1ccc2nc(NC(=O)c3cc(C)on3)sc2c1`?
Dynein transport: inactive; HSV replic up: inactive; L major viab: inactive; b-catenin transl: inactive; MT stabilize HCS: 38

What do the screens show for `Cc1ccc2[nH]c(=S)cc(C)c2c1`?
Dynein transport: inactive; HSV replic up: inactive; L major viab: inactive; b-catenin transl: inactive; MT stabilize HCS: inactive
